Experimental data as given in ChEMBL document CHEMBL3091379, “A selective mitochondrial-targeted chlorambucil with remarkable cytotoxicity in breast and pancreatic cancers” (J Med Chem, 2013).

Tested on: MCF7
Assay: Cytotoxicity against human MCF7 cells after 72 hrs by MTT assay
Type: functional, cell-based
Conditions: MCF7, 72 h
Method in brief: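 Cells seeded at 4 × 10^3 per well, adhered overnight, then exposed continuously for 72 h. Media refreshed, MTT added to 0.3 mg/mL final, 4 h at 37 °C. Formazan dissolved in DMSO and read at 570 nm. IC50 taken from log concentration vs % nonviable cells; triplicate wells. Rho θ lines grown with 50 μg/mL uridine.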

Compound | IC50 [µM]
CCCC[P+](CCCC)(CCCC)CCCNC(=O)CCCc1ccc(N(CCCl)CCCl)cc1 | 35
O=C(CCCc1ccc(N(CCO)CCO)cc1)NCCC[P+](c1ccccc1)(c1ccccc1)c1ccccc1 | 80
O=C(CCCc1ccc(N(CCCl)CCCl)cc1)NCCC[P+](C1CCCCC1)(C1CCCCC1)C1CCCCC1 | 40
